Source: PubChem BioAssay
MIN6 prolif-1: inducers of beta-cell replication in MIN6 cells | MIN6 cells proliferation, ATPlite luminescence, 48 h; cells starved in 0.2% serum; 100% = growth in 10% serum | proliferation, % at 10 µM | 330,000 tested, 0.29% active | AID 2380;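 active means compounds whose signal lies at least 3.5 SD above the mean of all wells on their plate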;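 further: 0% = DMSO-treated cells in low-serum medium and 100% = 10% serum control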
SENP1 inh: inhibitors of human SENP1 SUMO protease catalytic domain; Q9P0U3; inhibition, % at 10 µM; recombinant SENP1 catalytic domain, CyPet-SUMO1-YPet FRET cleavage; 360,000 tested, 0.21% active;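 active means inhibition at least 30% at 10 µM, raw YFP signal under a set limit, fluorescence ratio 0.5 to 1.5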;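 further: 0% = enzyme with DMSO and 100% = no enzyme wells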
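Test system: human SENP1 catalytic domain; medium: Tris pH 8 buffer plus EDTA, NaCl, BME, BSA, NP40, catalase; incubation: 50 min reaction at room temperature; technique: FRET, CFP and YFP emission; controls: no-enzyme low control and enzyme-plus-DMSO high control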
MT1-MMP act inh: MT1-MMP (human) activation inhibition | GFP/RFP ratio change, % at 20 µM | AID 651647 | 360,000 tested, 0.061% active | HT1080 RFP-PRO-GFP cells, GFP/RFP ratio fluorescence, overnight; percent of plate control window, DMSO zero | P50281;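 active means GFP/RFP ratio change of at least 30% with cell ATP level not reduced by more than half and red fluorescence within 50% of control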
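Test system: HT1080 cells expressing an RFP-PRO-GFP fluorescent reporter construct / Compound dosing: single-point 20 µM compound, 1% DMSO / Schedule: cells overnight before dosing, compound overnight, 37 °C, 5% CO2 / Evaluation: GFP/RFP fluorescence ratio / Control set: DMSO and RFP-L50D-GFP cell wells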
Myeloid diff 2: myeloid differentiation induction; calls only at 10 µM; 360,000 tested, 1% active; ER-HoxA9 myeloid progenitors, lysozyme-GFP differentiation, flow cytometry;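 active means normalized GFP-positive differentiation at or above the plate's own cutoff, the solvent-only control mean plus 3 SD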;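 further: cells exposed to compound for four days before flow analysis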
CendR NRP1 mod: modulators of CendR peptide binding to human neuropilin-1 | FAM-RPARPAR peptide binding to NRP-1, fluorescence polarization | 360,000 tested, 0.85% active | O14786 | inhibition, % at 25 µM | AID 602438;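 active means inhibition or corrected inhibition above about 18%, plus a signal ratio from 0.5 to 1.5, limit read from the data, passing the limit was not always enough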
Target sequence (O14786 whole entry, looked up): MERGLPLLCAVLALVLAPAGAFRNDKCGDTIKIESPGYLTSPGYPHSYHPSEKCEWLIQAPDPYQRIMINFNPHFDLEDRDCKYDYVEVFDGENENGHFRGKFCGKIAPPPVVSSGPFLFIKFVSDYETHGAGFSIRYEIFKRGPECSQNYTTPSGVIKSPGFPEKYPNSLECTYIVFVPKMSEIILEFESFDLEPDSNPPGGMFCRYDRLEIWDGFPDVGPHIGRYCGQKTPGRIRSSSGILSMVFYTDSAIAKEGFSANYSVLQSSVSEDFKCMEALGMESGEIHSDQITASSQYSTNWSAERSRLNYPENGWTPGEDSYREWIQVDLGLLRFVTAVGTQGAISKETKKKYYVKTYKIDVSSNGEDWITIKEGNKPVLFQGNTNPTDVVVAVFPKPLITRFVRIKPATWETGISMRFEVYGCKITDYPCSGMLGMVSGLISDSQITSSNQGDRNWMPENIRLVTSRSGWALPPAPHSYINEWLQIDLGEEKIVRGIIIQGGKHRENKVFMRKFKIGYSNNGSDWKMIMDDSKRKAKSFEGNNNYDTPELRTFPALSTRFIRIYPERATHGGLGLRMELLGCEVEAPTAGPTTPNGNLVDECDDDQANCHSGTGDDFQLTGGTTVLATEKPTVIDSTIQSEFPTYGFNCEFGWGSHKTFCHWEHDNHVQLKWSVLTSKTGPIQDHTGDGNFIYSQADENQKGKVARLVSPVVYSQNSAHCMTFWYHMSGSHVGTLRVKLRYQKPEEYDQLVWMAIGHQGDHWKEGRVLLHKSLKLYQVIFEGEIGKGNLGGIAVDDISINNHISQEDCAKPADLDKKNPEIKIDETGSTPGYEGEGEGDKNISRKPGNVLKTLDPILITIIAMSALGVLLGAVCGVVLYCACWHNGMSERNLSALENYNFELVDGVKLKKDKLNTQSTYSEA
DAGLB inhibitor: diacylglycerol lipase beta (human) inhibition; HEK293T DAGLB membrane lysate, EnzChek fluorogenic substrate; inhibition, % at 5.17 µM; 340,000 tested, 0.059% active; AID 504411; in the data active means inhibition above about 34%;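 further: 0% = enzyme with vehicle and 100% = wells lacking enzyme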
MIN6 prolif-2: confirmation of inducers of beta-cell replication in MIN6 cells; shares compounds with MIN6 prolif-1; MIN6 beta-cell proliferation, ATPlite luminescence, 48 h; cells kept in 0.2% serum; scaled between 0.2% and 10% serum; proliferation increase, % at 50 µM; 920 tested, under 10 active; AID 463095;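 active means proliferation increase above 40% at any of the four tested concentrations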
Active calls of the source: *. This is a sample that favours compounds with a hit; in the whole collection about 2.4% have one here.

What do the screens show for `COc1cc(OC)c2c(-c3cccc(-c4ccc(CO)cc4)c3)cc(=O)oc2c1`?
SENP1 inh: 0.1; MT1-MMP act inh: -2.4; Myeloid diff 2: inconclusive; CendR NRP1 mod: -13.3; DAGLB inhibitor: -1.1

What do the screens show for `O=C(NCc1ccco1)c1cc2nc(-c3cccs3)cc(C(F)(F)F)n2n1`?
MIN6 prolif-1: 7.8*; SENP1 inh: -35.2; MT1-MMP act inh: 14.8; Myeloid diff 2: inactive; CendR NRP1 mod: -4.4; DAGLB inhibitor: 0.7; MIN6 prolif-2: 4.8

How did C=CCOn1c(C)c(C(C)=O)c2c3no[n+]([O-])c3ccc21 do in these assays?
MIN6 prolif-1: 7.6*; SENP1 inh: 2.0; MT1-MMP act inh: -3.1; Myeloid diff 2: inactive; CendR NRP1 mod: 4.6; DAGLB inhibitor: 1.4; MIN6 prolif-2: 4.4

How did CC(C)(C)OC(=O)N1CCC(C(=O)Nc2cccc(C(=O)NC3CC3)c2)CC1 do in these assays?
SENP1 inh: 0.3; MT1-MMP act inh: 1.1; Myeloid diff 2: inactive; CendR NRP1 mod: 5.6; DAGLB inhibitor: 0.5

How did CCCN1C(=O)/C(=C/c2ccc(N3CCOCC3)cc2)NC1=S do in these assays?
MIN6 prolif-1: -0.7; SENP1 inh: -37.2; MT1-MMP act inh: -9.2; Myeloid diff 2: inactive; CendR NRP1 mod: -146.7; DAGLB inhibitor: -12.4

What do the screens show for `CCC(C)Nc1nc(N)c([N+](=O)[O-])c(NCc2ccccc2)n1` (stereo unspecified)?
MIN6 prolif-1: 6.2*; SENP1 inh: 1.7; MT1-MMP act inh: 9.5; Myeloid diff 2: inactive; CendR NRP1 mod: 9.9; DAGLB inhibitor: -1.8; MIN6 prolif-2: -6.4

Results for CCCCNC(=O)C1C(c2ccc(OC)cc2)=Nc2ccccc2N1C(=O)c1cccnc1 (stereo unspecified) ?
SENP1 inh: 4.9; MT1-MMP act inh: 3.4; Myeloid diff 2: inactive; CendR NRP1 mod: -8.8

How did COC(=O)c1sccc1NC(=O)c1c(Cl)cnn1C do in these assays?
MIN6 prolif-1: 9.0*; SENP1 inh: 0.6; MT1-MMP act inh: -3.1; Myeloid diff 2: inactive; CendR NRP1 mod: 4.8; DAGLB inhibitor: -6.5; MIN6 prolif-2: 0.9

How did Cc1oc(-c2cccs2)nc1CN1CCC(c2ccccc2)CC1 do in these assays?
MIN6 prolif-1: -2.6; SENP1 inh: -10.3; MT1-MMP act inh: -8.0; Myeloid diff 2: inactive; CendR NRP1 mod: -10.3; DAGLB inhibitor: 1.8

How did CCCOc1ccc(CC(=O)NCC2(c3ccccc3)CCOCC2)cc1OC do in these assays?
MIN6 prolif-1: -1.3; SENP1 inh: 1.0; MT1-MMP act inh: 5.0; Myeloid diff 2: inactive; CendR NRP1 mod: 0.9; DAGLB inhibitor: 1.9

What do the screens show for `CC1(C)CC(=O)C=C(c2ccc(Oc3ccccc3)cc2)C1`?
MIN6 prolif-1: -2.0; SENP1 inh: 1.6; MT1-MMP act inh: -0.8; Myeloid diff 2: inactive; CendR NRP1 mod: 2.8; DAGLB inhibitor: -5.3

What do the screens show for `COc1ccc(S(=O)(=O)NCCSCc2ccc(Cl)cc2)cc1NC(C)=O`?
MIN6 prolif-1: -4.0; SENP1 inh: -2.9; MT1-MMP act inh: 1.0; Myeloid diff 2: inactive; CendR NRP1 mod: -5.3; DAGLB inhibitor: 2.3

How did O=C1NC[C@@H](CCCCN2C[C@H](Cc3ccc(O)cc3)N(CC3CCCCC3)C(=O)C2=O)N(CCC2CCCCC2)C1=O do in these assays?
SENP1 inh: 0.8; MT1-MMP act inh: 7.0; Myeloid diff 2: inactive; CendR NRP1 mod: -9.5

How did CCC(C)(C)n1nnnc1CN(Cc1cc2cc(OC)c(OC)cc2[nH]c1=O)C1CCCC1 do in these assays?
MIN6 prolif-1: 7.2*; SENP1 inh: -24.0; MT1-MMP act inh: -3.2; Myeloid diff 2: inactive; CendR NRP1 mod: -6.1; DAGLB inhibitor: 0.3; MIN6 prolif-2: 1.7
